Activity calls are given as the source filed them.
What was measured:
Rattus norvegicus [1] = species: Rattus norvegicus; assay: Induction of mitochondrial dysfunction in rat liver mitochondria assessed as decrease in membrane potential at 1 uM by spectrophotometric analysis in presence of 50 uM Ca2+; format: functional; conditions: in the assay text read “TPP+-selective electrode” for “spectrophotometric analysis”, TDE = time-dependent effect
Procedure, shortened: (§1)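 Membrane potential (ΔΨ) derived from TPP+ distribution across the inner membrane, measured with a TPP+-selective electrode. Ca2+ 50 μM where indicated; cyclosporin A 1 μM where indicated.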

Rattus norvegicus [2] = species: Rattus norvegicus; assay: Induction of mitochondrial bioenergetics dysfunction in rat liver mitochondria assessed as decrease in respiratory control index at 10 uM by using clark electrode; format: functional
Procedure, shortened: (§2)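 Isolated rat liver mitochondria (1 mg protein/mL), 20 °C, sucrose/HEPES pH 7.4 medium with 5 mM succinate plus 1.25 μM rotenone and 1 mM phosphate. O2 uptake followed with a Clark electrode; 300 μM ADP added to start state 3. RCI = V3/V4 (state 3 over state 4 rate). Five experiments.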

Rattus norvegicus [3] = species: Rattus norvegicus; assay: Induction of mitochondrial dysfunction in Ca2+-stimulated rat liver mitochondria assessed as decrease in SH mitochondrial redox level at 10 uM after 15 mins by absorption spectrophotometric analysis in presence of dithiothreitol; format: functional
Procedure, shortened: (§3)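 Mitochondrial protein thiol oxidation assayed per Santos et al. after 15 min incubation of rat liver mitochondria (1 mg protein/mL, 20 °C, succinate/rotenone standard medium). Results as % reduced thiols, mean ± SD, four independent experiments.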

Rattus norvegicus [4] = species: Rattus norvegicus; assay: Induction of mitochondrial dysfunction in rat liver mitochondria assessed as increase in colloid-osmotic swelling at 10 uM by spectrophotometric analysis in presence of 50 uM Ca2+ and cyclosporin A; format: functional
Procedure, shortened: (§4)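 Swelling read as the 540 nm absorbance decrease in succinate-energized rat liver mitochondria (1 mg protein/mL, 20 °C, pH 7.4 sucrose/HEPES medium) with 50 μM Ca2+. Added agents where indicated: 1 μM CsA, 5 μM bongkrekic acid, 1 mM ADP, 2 μM ruthenium red, 10 μM NEM, 1 mM DTE. At least five repeats.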

Rattus norvegicus [5] = species: Rattus norvegicus; assay: Induction of mitochondrial dysfunction in rat liver mitochondria assessed as decrease in mitochondrial pyridine nucleotide redox level at 10 uM after 15 mins by fluorometric analysis in presence of Ca2+
Rattus norvegicus [6] = species: Rattus norvegicus; assay: Induction of mitochondrial dysfunction in rat liver mitochondria assessed as cytochrome c release at 10 uM after 15 mins by Western blot analysis in presence of Ca2+; format: functional
Procedure, shortened: (§5)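 Mitochondria (1 mg protein/mL) held 15 min at 20 °C in standard succinate/rotenone medium with or without Ca2+, then centrifuged 13000g, 10 min, 4 °C. Supernatants concentrated, resolved by SDS-PAGE (15% for cyt c, 10% for AIF) and immunoblotted with mouse anti-cyt c or rabbit anti-AIF.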

Rattus norvegicus [7] = species: Rattus norvegicus; assay: Hepatoprotective activity in rat liver assessed as inhibition of colloid-osmotic mitochondrial swelling at 100 uM by spectrophotometric analysis in presence of 90 uM Ca2+; format: functional; conditions: Mitochondria
Procedure, shortened: (§6)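 Absorbance change at 540 nm of rat liver mitochondrial suspensions (1 mg protein/mL, 20 °C, succinate/rotenone energized, 250 mM sucrose, 10 mM HEPES pH 7.4, 1 mM phosphate); a fall in absorbance taken as swelling. Ca2+ at 50, 70 or 90 μM as specified, or omitted. Runs repeated at least four times.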

Rattus norvegicus [8] = species: Rattus norvegicus; assay: Induction of mitochondrial dysfunction in rat liver mitochondria assessed as apoptosis inducing factor release at 10 uM after 15 mins by Western blot analysis; format: functional; procedure, shortened: as §5
Rattus norvegicus [9] = species: Rattus norvegicus; assay: Induction of mitochondrial dysfunction in rat liver mitochondria assessed as rapid accumulation of Ca2+ at 10 uM by spectrophotometric analysis; format: functional
Procedure, shortened: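 Rat liver mitochondria, isolated by differential centrifugation in sucrose/HEPES/EGTA buffer, were incubated at 1 mg protein/mL and 20 °C. Ca2+ content of mitochondrial pellets was measured by atomic absorption spectroscopy.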

Rattus norvegicus [10] = species: Rattus norvegicus; assay: Induction of mitochondrial dysfunction in rat liver mitochondria assessed as increase in colloid-osmotic swelling at 100 uM by spectrophotometric analysis in presence of 50 uM Ca2+; format: functional; procedure, shortened: as §6
Rattus norvegicus [11] = species: Rattus norvegicus; assay: Induction of mitochondrial dysfunction in Ca2+-stimulated rat liver mitochondria assessed as decrease in mitochondrial redox level at 10 uM after 15 mins by absorption spectrophotometric analysis in presence of Ca2+ transport inhibitor ruthedium red; format: functional; procedure, shortened: as §3
Rattus norvegicus [12] = species: Rattus norvegicus; assay: Induction of mitochondrial dysfunction in rat liver mitochondria assessed as cytochrome c release at 100 uM after 15 mins by Western blot analysis in presence of Ca2+; format: functional; procedure, shortened: as §5
Rattus norvegicus [13] = species: Rattus norvegicus; assay: Induction of mitochondrial dysfunction in Ca2+-stimulated rat liver mitochondria assessed as decrease in mitochondrial redox level at 10 uM after 15 mins by absorption spectrophotometric analysis in presence of cyclosporin A; format: functional; procedure, shortened: as §3
Rattus norvegicus [14] = species: Rattus norvegicus; assay: Induction of mitochondrial dysfunction in rat liver mitochondria assessed as apoptosis inducing factor release at 10 uM after 15 mins by Western blot analysis in presence of Ca2+; format: functional; procedure, shortened: as §5
Rattus norvegicus [15] = species: Rattus norvegicus; assay: Induction of mitochondrial dysfunction in rat liver mitochondria assessed as apoptosis inducing factor release at 100 uM after 15 mins by Western blot analysis; format: functional; procedure, shortened: as §5
Rattus norvegicus [16] = species: Rattus norvegicus; assay: Induction of mitochondrial dysfunction in Ca2+-stimulated rat liver mitochondria assessed as decrease in mitochondrial redox level at 10 uM after 15 mins by absorption spectrophotometric analysis in presence of N-ethylmaleimide; format: functional; procedure, shortened: as §3
Rattus norvegicus [17] = species: Rattus norvegicus; assay: Induction of mitochondrial dysfunction in rat liver mitochondria assessed as increase in colloid-osmotic swelling at 10 uM by spectrophotometric analysis in presence of 50 uM Ca2+ and ADP; format: functional; procedure, shortened: as §4
Rattus norvegicus [18] = species: Rattus norvegicus; assay: Induction of mitochondrial dysfunction in rat liver mitochondria assessed as increase in colloid-osmotic swelling at 10 uM by spectrophotometric analysis in presence of 50 uM Ca2+ and dithiothreitol; format: functional; procedure, shortened: as §4
Rattus norvegicus [19] = species: Rattus norvegicus; assay: Induction of mitochondrial bioenergetics dysfunction in rat liver mitochondria assessed as decrease in respiratory control index at 25 uM by using clark electrode; format: functional; procedure, shortened: as §2
Rattus norvegicus [20] = species: Rattus norvegicus; assay: Induction of mitochondrial bioenergetics dysfunction in rat liver mitochondria assessed as decrease in respiratory control index at 50 uM by using clark electrode; format: functional; procedure, shortened: as §2
Rattus norvegicus [21] = species: Rattus norvegicus; assay: Induction of mitochondrial dysfunction in rat liver mitochondria assessed as decrease in membrane potential at 100 uM by spectrophotometric analysis in presence of 1 uM MPT inhibitor cyclosporin A; format: functional; procedure, shortened: as §1
Rattus norvegicus [22] = species: Rattus norvegicus; assay: Induction of mitochondrial dysfunction in rat liver mitochondria assessed as cytochrome c release at 10 uM after 15 mins by Western blot analysis; format: functional; procedure, shortened: as §5
HepG2 = assay: Cytotoxicity against human HepG2 cells after 72 hrs by trypan blue assay; format: functional, cell-based; conditions: HepG2, 72 h
Procedure, shortened: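 Cells seeded at 4 × 10^4 per well, grown 24 h, then given fresh medium with a range of concentrations and kept a further 72 h at 37 °C in 5% CO2. Viability was read by trypan blue count. IC50 is the concentration giving 50% fewer cells than control cultures, as mean ± SD of at least four experiments. HeLa were grown in F-12 with 10% heat-inactivated FCS; A-431 and HepG2 in DMEM with 10% FBS.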

Rattus norvegicus [23] = species: Rattus norvegicus; assay: Induction of mitochondrial dysfunction in rat liver mitochondria assessed as initial uptake of Ca2+ per mg protein at 100 uM measured immediately by spectrophotometric analysis; format: functional
Procedure, shortened: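 Ca2+ movements in rat liver mitochondria (1 mg protein/mL, 20 °C, succinate/rotenone medium) exposed to 70 μM Ca2+; Ca2+ in mitochondrial pellets measured by atomic absorption spectroscopy, uptake expressed per mg protein.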

Rattus norvegicus [24] = species: Rattus norvegicus; assay: Induction of mitochondrial dysfunction in rat liver mitochondria assessed as increase in mitochondrial swelling at 10 uM by spectrophotometric analysis in presence of 70 uM Ca2+; format: functional; procedure, shortened: as §6
Rattus norvegicus [25] = species: Rattus norvegicus; assay: Induction of mitochondrial dysfunction in rat liver mitochondria assessed as increase in colloid-osmotic swelling at 10 uM by spectrophotometric analysis in presence of 50 uM Ca2+ and Ca2+ transport inhibitor ruthedium red; format: functional; procedure, shortened: as §4

C/C(=C/CC[C@H](C)[C@@H]1CC[C@]2(C)C3=CC[C@H]4C(C)(C)[C@H](O)CC[C@]4(C)[C@H]3CC[C@@]12C)C(=O)O
inactive: Activity (Rattus norvegicus [3]) | Activity (Rattus norvegicus [4]) | Activity (Rattus norvegicus [8]) | Activity (Rattus norvegicus [11]) | Activity (Rattus norvegicus [12]) | Activity (Rattus norvegicus [13]) | Activity (Rattus norvegicus [15]) | Activity (Rattus norvegicus [16]) | Activity (Rattus norvegicus [17]) | Activity (Rattus norvegicus [18]) | Activity (Rattus norvegicus [22]) | Activity (Rattus norvegicus [25])
20.1 µM: IC50 (HepG2)
20 nmol: Activity (Rattus norvegicus [23])
active: Activity (Rattus norvegicus [1]) tde | Activity (Rattus norvegicus [2]) | Activity (Rattus norvegicus [5]) | Activity (Rattus norvegicus [6]) | inhibition (Rattus norvegicus [7]) | Activity (Rattus norvegicus [9]) | Activity (Rattus norvegicus [10]) | Activity (Rattus norvegicus [14]) | Activity (Rattus norvegicus [19]) | Activity (Rattus norvegicus [20]) | Activity (Rattus norvegicus [21]) | Activity (Rattus norvegicus [24])

Reference: ChEMBL document CHEMBL2034843, “3α-Hydroxymasticadienonic acid as an antiproliferative agent that impairs mitochondrial functions” (J Nat Prod, 2012)
